Measurements from the RNAGym collection of RNA variant scans (doi:10.1126/science.aae0568).
Fewer inactive variants are shown than the library holds.

B1: tRNA (parent)
chain: GUUCCGUUGGCGUAAUGGUAACGCGUCUCCCUCCUAAGGAGAAGACUGCGGGUUCGAGUCCCGUACGGAACG

Variants of: B1
Experiment: yeast fitness relative to wild type (ratio to wild type); higher = fitter; tRNA-Arg(CCU), competitive growth, 37 C, YPD
Method in brief: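 Variants of the tRNA-Arg(CCU) gene were chemically synthesised with a 3% per-site mutation rate across 69 sites and placed at the native genomic locus in Saccharomyces cerevisiae. Six parallel replicates of the pooled strains were competed in YPD at 37°C for 24 hours, and gene amplicons from the start and end populations were read by 100-nucleotide paired-end sequencing. Darwinian fitness relative to wild type was derived from changes in genotype frequencies. Genotypes required ≥ 100 starting reads, and estimates < 0.5 were set to 0.5.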

Going from GGUUCGUUGGCGUAAUGGUAACGCGUCUCCCUCCUAAGGAGAAGACUGCGGGUUCGAGUCCUGUACGUAACG to GUUCCCUUGGCGUAAUGGUAACGCGUCUCCCUCCUAAGGAGAAGACUGCGGGUUCGGGUCCCGUGUGGAACG, the yeast fitness rises from at most 0.5 to 0.537.

Compared with GUUCCGUUGGCGUAAUGGUAACGCGUCUCCCUCCUAAGGAGAAGACUGCGGGUUCGAGUCCCGUCGGGAACG, GUUCCGUUGGCGUAAUGGUAACGCGUCUCCCUCCUAAGCAGAAGACUGCCGGUUCGAGUCGCGUACGGAACG is lower in yeast fitness: 0.588 for the first, at most 0.5 for the second.

Going from GUCCCGUUGGCGUAAUGGUAACGCGUCUCCCUCCUAAGGAGAAGACUGCGCGUUCGGGUCCCGUACGGAACG to GUUCCGUUGGCGUAAUGGGAACGCGUGUCCCUCCUAAGGAGAAGACUGCGGGUUCGAGUCCCGUACGGAACG, the yeast fitness rises from at most 0.5 to 0.776.

First: GUUCCGUUGGCGUAAUGGUAACGCGUCUCCCUCCUAAGGAGAAGACUGCGGGAUCGAGUGCCGUACAGACCG
Second: GUUCCGUUGGCGAAAUGGUAACGCGUCUCCCUCCUAAGGGGGAGACUGCGGGUUCGCGUCCCGUAUGGAACG
The yeast fitness of the first is lower: at most 0.5 for the first, 0.522 for the second.

GUUCCGUUGGCGUCAUGGUACCGCGUUUCCCUCCUAAGGAGAAGACUGCGGGUUCGAGUCCCGUACGGAACG and GAUCCGUUGACGUAAUGGUAACGCGUCUCCCUCCCAAGGAGAAGACUGCGGGUUCGAGUCCCGUACGGAACG cannot be ordered by yeast fitness: at most 0.5 for the first, at most 0.5 for the second.

Compared with GUUUCGUUGGCAUGAUGAUAACGCGUCUCGCUCCUAAGGAGAAGAUUGCGGGUUCGAGUCCCGUACGGAACG, GUUCCGUUGGAGUAAUGGUAACGCGUCUCCCUCCUAAGGAGAAGACUGCGGGUUUGAGUCCCGUACGGAACG is higher in yeast fitness: at most 0.5 for the first, 0.514 for the second.

GUUCCGUUGGCGUAAUAGUAACGCGUCUCCCUCCUAAGGAGAAGACUGCGGGUUGGAGUCCCGUACGGAACG and GUUCCGUUGGCGUAAUGGUUACGCGUCUCCCUCCUAAGGGGGAGACUGCAGGUUCGAGUCCCGUACGGAACG cannot be ordered by yeast fitness: at most 0.5 for the first, at most 0.5 for the second.

GUUCCGUUGGCGUAAUGGUAACGCGUCUCCCUGCUAAGGAAAAGACUGCGGGUUCGAGUCCCGUACGGCACG and GUUCCAUUGGCGUAAUGGUAACGCGUCUCCCUACAAAGGAGAAGACUGCGGGUUCGAGUCCCGUACGCAACG cannot be ordered by yeast fitness: at most 0.5 for the first, at most 0.5 for the second.

First: GUUCCGCUGGCGUAAUGGUAACGCGUCUCCCUCCUAAGGAGAAGACUGCGGGUUCGAGUCCCGUACGCUACG
Second: GAUCAGUUCGCGUAACGGUAACGCCUCUCCCUCCUAAGGAGAAGACUGCGGGUUCGAGUCCCGUACGCAACG
The yeast fitness of the first is higher: 0.612 for the first, 0.586 for the second.

First: GUCCCGUUGGCGAAAUGGUAACGCGUCUCCUUCCUAAGGAAAAGACUGCGGGUUCGAGUCCCGUACGGAACG
Second: GUUCCGUUGGCGUAAUGGUAACGAGUCUCCCUACUAAGGAGAAGACUGUGGGUGCGAGUCCCGUACGGAACG
The yeast fitness of the first is lower: 0.524 for the first, 0.58 for the second.

GUUCCAUUCGCGUAAUGGUAACGCGUCUCCUUCCUAAGGAGAAGACUGCGGGUUCGAGUCCUGUACGCAACG and GUUCCCUUGGCGUAAUGGUAUCGCGUCUCCCUCCUAAGGAGAAGACUGCGGGUUCGAGUCGCGUACGGCACG cannot be ordered by yeast fitness: at most 0.5 for the first, at most 0.5 for the second.

GUUCCGUUGGUGUAAUGGUAACGCGUCUCCCUCCUAAGGAGAAGACUGCGGGUUGGAGUCCCCUACCGAACG and GGUCCGUUGGUGUAAUGGUAACACGUCUCCCUCCUAAGGAGAAGACUGCGGGUUCGAGUCCCGUACGGAACG cannot be ordered by yeast fitness: at most 0.5 for the first, at most 0.5 for the second.

GUUCCGUUGGCGUAAUGGUAACGGGUCUCCCUCCUAAGGCGAAGUCUGCGGGUUCGAGUCCCGUACGGAACG and GUUCCGUUGGCGUAAUGGUAACGCGUCUCCCGCCGCGGGAGAAGACUGCGGGUUCGAGUCGCGUACGGAGCG cannot be ordered by yeast fitness: at most 0.5 for the first, at most 0.5 for the second.

GUUCUGUUGGCGUAAUGGUAACGCGUCUCCCUCCUAAGGAGAAGACUACGCGUUCGAGUCCCGUACGGAACG and GUUCCAUUGGCGUAAUGGUAACGCGCCUCCCUCCUAAGGAGAACACUGCGGGUUCGAGUCCCGUACGGAACG cannot be ordered by yeast fitness: at most 0.5 for the first, at most 0.5 for the second.

Going from GUUCCCUCGGCGUAAUGGUAACGCGUCUCCCUCCUAAGGAGAAGACUGCGGGUUCGACUCCCGUACGGUACG to GUUCCGUUGACGUAAUGGUAACGCGUCUCCCUCCUAAGGAGAAGACUGCGGGUGCGAGUCCCGUACGGAACG, the yeast fitness falls from 0.528 to at most 0.5.

Going from GUUCCGUUGGCGUAAUGGUAACGAGACUCCAUCCUAAGGAGAAGACUGCGGGUUCGAGUCCAGUACGGAACG to GUUCCGUUGGUGUAAUAGUAACGCGUCUCCCUCCUAAGGAGAAGACUACGCGUUCGAGUACCGCACGGAACG, the yeast fitness rises from at most 0.5 to 0.623.

Compared with GUUCCGUUGGCGUAAUGGUAGCGCGUCUCCCUCCUAAGGAGAAGACUGCGGGUUCGAGUCUCGUACGGAGCG, GUUCCGUUGGCGUAAUGGUACCGCGUCUCCCUCCUAAGGAGAAGACUGCGGGUUCGAGUCCCGUACGUAACG is higher in yeast fitness: 0.761 for the first, 0.789 for the second.

Going from GUUCCGUUGAGGUAAUGGUAACGCGUCUCCCUCCUAAGGAGAAGACUGCGGGUUCGAGUACCGUACUGAACG to GUUCCGUUGGCGUAAUGGUAACGCGUCUUCCUCCUAACGAGAAGACUGCGGGUUUGAGUCCCGUACCGAACG, the yeast fitness falls from 0.512 to at most 0.5.

Going from GUUCCGUUGGCCUCAUGGUAACGCGCCUCCCUCCUAAGGGGAAGACUGCGGGUUCGAGUCCCGUAUGGUACG to GAUGCGUUGGCGUAAUGGUAACGCGUCUCCCUCCUAAGGAGAAGACUGCGGGUUAGAGUCGCGUACGGAACG, the yeast fitness falls from 0.598 to at most 0.5.
